The source made the active and inactive calls. The calls are words filed in the database; no cut-off is given here.
Experiments:
[1] = molecular target: T1, Muscarinic acetylcholine receptor M1 (Rattus norvegicus) (UniProt P08482); assay: Allosteric modulation at rat M1 receptor expressed in CHO cells by calcium mobilization assay relative to acetylcholine; format: functional, cell-based; parameters: concentration or dose not given beside the values
T1 sequence (whole entry): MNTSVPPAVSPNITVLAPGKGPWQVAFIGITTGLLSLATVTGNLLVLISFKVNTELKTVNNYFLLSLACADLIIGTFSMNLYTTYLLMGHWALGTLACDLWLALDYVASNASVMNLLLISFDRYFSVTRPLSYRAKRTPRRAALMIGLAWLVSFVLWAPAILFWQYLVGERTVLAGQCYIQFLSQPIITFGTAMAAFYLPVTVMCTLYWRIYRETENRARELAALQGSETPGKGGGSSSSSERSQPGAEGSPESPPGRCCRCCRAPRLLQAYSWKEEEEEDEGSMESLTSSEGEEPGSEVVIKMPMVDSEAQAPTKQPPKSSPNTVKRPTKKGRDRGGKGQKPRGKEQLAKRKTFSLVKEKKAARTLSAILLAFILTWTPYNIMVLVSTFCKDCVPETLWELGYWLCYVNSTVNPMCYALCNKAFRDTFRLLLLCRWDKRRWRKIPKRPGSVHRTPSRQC

[2] = molecular target: T1, Muscarinic acetylcholine receptor M1 (Rattus norvegicus); assay: Agonist activity at rat M1 receptor expressed in CHO cells assessed as leftward shift in Ach response at 30 uM by calcium mobilization assay; format: functional, cell-based
[3] = molecular target: T2, Muscarinic acetylcholine receptor M1 (Rattus norvegicus, UniProt P08482); assay: Allosteric modulation at rat M1 receptor expressed in CHO cells by calcium mobilization assay; format: functional, cell-based
T2 sequence (P08482 whole entry): T1 sequence (whole entry)

[4] = Ratio of AUC in brain to plasma in rat at 10 mg/kg, ip after 1 hr; format: ADME, organism-based; parameters: dose 10 mg/kg, route intraperitoneal; details: brain and plasma
[5] = molecular target: T1, Muscarinic acetylcholine receptor M1 (Rattus norvegicus); assay: Orthosteric binding affinity to rat M1 receptor at 10 uM by radioligand binding assay
How it was run: (§1)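 Radioligand binding panel of 68 GPCRs, ion channels and transporters (Lead Profile screen, run externally), compound tested at 10 μM; read-out as percent activity at each target.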

[6] = molecular target: T3, Muscarinic acetylcholine receptor M3 (Homo sapiens, UniProt P20309); assay: Orthosteric binding affinity to M3 receptor at 10 uM by radioligand binding assay; how it was run: as §1
Target sequence in this assay (P20309 whole entry, looked up): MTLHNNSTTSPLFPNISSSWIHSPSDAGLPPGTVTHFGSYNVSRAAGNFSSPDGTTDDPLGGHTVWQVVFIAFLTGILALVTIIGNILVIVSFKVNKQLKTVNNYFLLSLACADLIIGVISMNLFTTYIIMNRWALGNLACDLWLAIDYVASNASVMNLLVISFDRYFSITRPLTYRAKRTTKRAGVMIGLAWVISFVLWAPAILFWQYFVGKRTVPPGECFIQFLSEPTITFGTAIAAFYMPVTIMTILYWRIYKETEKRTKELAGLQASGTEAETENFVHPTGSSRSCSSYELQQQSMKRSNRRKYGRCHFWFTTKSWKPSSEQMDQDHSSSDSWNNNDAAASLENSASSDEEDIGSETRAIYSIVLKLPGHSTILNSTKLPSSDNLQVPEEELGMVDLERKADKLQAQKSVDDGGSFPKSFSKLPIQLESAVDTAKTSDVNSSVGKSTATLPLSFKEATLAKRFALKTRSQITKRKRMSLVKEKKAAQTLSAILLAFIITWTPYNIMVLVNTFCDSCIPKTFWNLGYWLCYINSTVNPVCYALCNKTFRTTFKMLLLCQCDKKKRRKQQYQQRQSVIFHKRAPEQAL

[7] = molecular target: T4, Muscarinic acetylcholine receptor M2 (Homo sapiens) (UniProt P08172); assay: Orthosteric binding affinity to M2 receptor at 10 uM by radioligand binding assay; how it was run: as §1
T4 sequence (whole entry): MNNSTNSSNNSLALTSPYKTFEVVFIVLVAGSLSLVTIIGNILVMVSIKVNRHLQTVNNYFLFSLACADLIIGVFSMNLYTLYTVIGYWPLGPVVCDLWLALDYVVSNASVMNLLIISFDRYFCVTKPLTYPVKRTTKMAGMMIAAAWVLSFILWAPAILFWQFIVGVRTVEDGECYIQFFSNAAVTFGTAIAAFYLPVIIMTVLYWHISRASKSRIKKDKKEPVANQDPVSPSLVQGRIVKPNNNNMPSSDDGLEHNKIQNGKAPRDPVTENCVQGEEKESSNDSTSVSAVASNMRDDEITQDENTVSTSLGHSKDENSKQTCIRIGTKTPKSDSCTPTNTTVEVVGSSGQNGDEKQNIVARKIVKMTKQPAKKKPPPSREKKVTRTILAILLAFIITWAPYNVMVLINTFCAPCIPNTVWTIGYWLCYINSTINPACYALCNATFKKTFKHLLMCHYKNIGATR

[8] = molecular target: Sodium-dependent dopamine transporter (Homo sapiens) (UniProt Q01959); assay: Binding affinity to DAT at 10 uM by radioligand binding assay; how it was run: as §1
Sodium-dependent dopamine transporter (Homo sapiens), sequence (Q01959 whole entry): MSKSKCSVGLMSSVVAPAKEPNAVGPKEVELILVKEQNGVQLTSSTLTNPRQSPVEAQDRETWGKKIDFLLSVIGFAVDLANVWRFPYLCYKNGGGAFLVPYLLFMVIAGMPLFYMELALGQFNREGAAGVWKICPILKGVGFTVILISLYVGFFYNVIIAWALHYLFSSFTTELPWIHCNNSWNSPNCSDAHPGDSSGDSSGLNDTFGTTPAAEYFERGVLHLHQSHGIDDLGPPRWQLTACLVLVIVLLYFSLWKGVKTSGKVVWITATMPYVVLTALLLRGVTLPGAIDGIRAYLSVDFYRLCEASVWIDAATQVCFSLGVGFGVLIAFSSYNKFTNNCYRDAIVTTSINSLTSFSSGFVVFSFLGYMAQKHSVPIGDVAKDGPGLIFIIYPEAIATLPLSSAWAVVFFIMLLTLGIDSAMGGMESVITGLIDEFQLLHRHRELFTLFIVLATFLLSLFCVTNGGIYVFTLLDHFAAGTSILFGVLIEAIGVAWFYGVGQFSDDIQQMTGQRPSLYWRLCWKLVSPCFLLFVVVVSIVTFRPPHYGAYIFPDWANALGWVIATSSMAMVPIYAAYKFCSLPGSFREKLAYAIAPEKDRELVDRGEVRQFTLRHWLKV

[9] = molecular target: T5, Muscarinic acetylcholine receptor M5 (Homo sapiens) (UniProt P08912); assay: Orthosteric binding affinity to M5 receptor at 10 uM by radioligand binding assay; how it was run: as §1
T5 sequence (whole entry): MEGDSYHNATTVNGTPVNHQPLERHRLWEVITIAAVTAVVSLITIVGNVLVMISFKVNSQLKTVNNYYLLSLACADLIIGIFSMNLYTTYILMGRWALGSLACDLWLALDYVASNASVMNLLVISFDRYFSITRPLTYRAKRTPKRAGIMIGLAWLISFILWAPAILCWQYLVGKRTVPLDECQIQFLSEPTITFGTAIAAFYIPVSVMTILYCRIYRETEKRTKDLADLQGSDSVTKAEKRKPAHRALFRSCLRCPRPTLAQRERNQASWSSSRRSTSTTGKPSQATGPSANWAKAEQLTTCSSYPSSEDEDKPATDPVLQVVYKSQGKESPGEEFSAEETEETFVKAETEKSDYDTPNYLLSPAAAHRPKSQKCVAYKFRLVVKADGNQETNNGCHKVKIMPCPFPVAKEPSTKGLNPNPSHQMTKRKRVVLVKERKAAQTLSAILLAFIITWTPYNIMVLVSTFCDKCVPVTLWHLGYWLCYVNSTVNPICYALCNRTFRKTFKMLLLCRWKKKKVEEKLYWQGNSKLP

[10] = Binding affinity to Sodium channel site 2 at 10 uM by radioligand binding assay; how it was run: as §1
[11] = molecular target: T6, Muscarinic acetylcholine receptor M4 (Homo sapiens) (UniProt P08173); assay: Orthosteric binding affinity to M4 receptor at 10 uM by radioligand binding assay; how it was run: as §1
T6 sequence (whole entry): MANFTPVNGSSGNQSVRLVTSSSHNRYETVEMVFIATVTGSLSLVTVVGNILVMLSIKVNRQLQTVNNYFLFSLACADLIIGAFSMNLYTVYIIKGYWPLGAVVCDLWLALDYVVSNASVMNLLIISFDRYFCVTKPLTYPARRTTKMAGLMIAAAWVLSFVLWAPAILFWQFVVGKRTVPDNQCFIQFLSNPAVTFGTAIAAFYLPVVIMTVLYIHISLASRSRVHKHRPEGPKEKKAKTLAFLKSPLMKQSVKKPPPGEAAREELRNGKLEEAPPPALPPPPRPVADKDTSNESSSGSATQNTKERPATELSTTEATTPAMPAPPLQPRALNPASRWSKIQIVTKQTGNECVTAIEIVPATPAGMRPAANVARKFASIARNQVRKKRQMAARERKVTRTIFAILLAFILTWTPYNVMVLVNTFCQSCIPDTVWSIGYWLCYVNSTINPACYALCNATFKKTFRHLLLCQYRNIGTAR

[12] = molecular target: T7, Muscarinic acetylcholine receptor M5 (Homo sapiens, UniProt P08912); assay: Agonist activity at M5 receptor; format: functional
T7 sequence (P08912 whole entry): T5 sequence (whole entry)

[13] = molecular target: T8, Muscarinic acetylcholine receptor M2 (Homo sapiens, UniProt P08172); assay: Agonist activity at M2 receptor; format: functional
T8 sequence (P08172 whole entry): T4 sequence (whole entry)

[14] = molecular target: T9, Muscarinic acetylcholine receptor M4 (Homo sapiens, UniProt P08173); assay: Agonist activity at M4 receptor; format: functional
T9 sequence (P08173 whole entry): T6 sequence (whole entry)

[15] = molecular target: T3, Muscarinic acetylcholine receptor M3; assay: Agonist activity at M3 receptor; format: functional
Target sequence in this assay (P20309 whole entry): as the sequence (P20309 whole entry, looked up) above

Compound	Activity [1] [%]	EC50 [3] [µM]	other results
Cc1cc(NC(=O)CS(=O)(=O)c2cn(Cc3cccc(-c4cn[nH]c4)c3)c3cc(F)cc(F)c23)no1	102	–	fold change (FC) [2]: 98
Cc1cc(NC(=O)CS(=O)(=O)c2cn(Cc3cccc(Cl)c3)c3ccccc23)no1	96	–	–
Cc1cc(NC(=O)CS(=O)(=O)c2cn(Cc3cccc(Cl)c3F)c3ccccc23)no1	56	–	–
Cc1cc(NC(=O)CS(=O)(=O)c2cn(Cc3cccc(-c4cnn(C)c4)c3)c3ccccc23)no1	102	3.21	–
Cc1cc(NC(=O)CS(=O)(=O)c2cn(Cc3cccc(Br)c3)c3cc(F)cc(F)c23)no1	103	–	–
Cc1cc(NC(=O)CS(=O)(=O)c2cn(Cc3cccc(-c4ccc(N5CCCC5)nc4)c3)c3ccccc23)no1	–	> 10	–
COc1ccccc1Cn1cc(S(=O)(=O)CC(=O)Nc2cc(C)on2)c2ccccc21	–	> 10	–
Cc1cc(NC(=O)CS(=O)(=O)c2cn(Cc3cccc(-c4ccc(N5CCOCC5)nc4)c3)c3ccccc23)no1	–	> 10	–
Cc1cc(NC(=O)CS(=O)(=O)c2cn(Cc3ccc(F)c(-c4cn[nH]c4)c3)c3ccccc23)no1	–	> 10	–
Cn1cc(-c2ccc(CN3C(=O)C(=O)c4ccccc43)c(F)c2)cn1	–	–	Kp at 1 h [4]: 0.1
Cc1cc(NC(=O)CS(=O)(=O)c2cn(Cc3ccc(F)c(Br)c3)c3ccccc23)no1	–	> 10	–
Cc1cc(NC(=O)CS(=O)(=O)c2cn(Cc3cc(Br)ccc3F)c3ccccc23)no1	84	–	Activity [5]: inactive; Activity [6]: inactive; Kp at 1 h [4]: 0.32; Activity [7]: inactive; Activity [8]: 83%; Activity [9]: inactive; Activity [10]: 83%; fold change (FC) [2]: 49; Activity [11]: inactive
CCC(C)n1cc(-c2cccc(Cn3cc(S(=O)(=O)CC(=O)Nc4cc(C)on4)c4ccccc43)c2)cn1 (configuration not stated)	–	> 10	–
Cc1cc(NC(=O)CS(=O)(=O)c2cn(Cc3ccc(Cl)cc3)c3ccccc23)no1	–	> 10	–
Cc1cc(NC(=O)CS(=O)(=O)c2cn(Cc3cc(-c4cn[nH]c4)ccc3F)c3ccccc23)no1	96	3.07	–
Cc1cc(NC(=O)CS(=O)(=O)c2cn(Cc3ccc(Cl)c(Cl)c3)c3ccccc23)no1	–	> 10	–
Cc1cc(NC(=O)CS(=O)(=O)c2cn(Cc3cccc(-c4ccc(N5CCNCC5)nc4)c3)c3ccccc23)no1	–	> 10	–
Cc1cc(NC(=O)CS(=O)(=O)c2cn(Cc3cccc(-c4ccc(Cl)nc4)c3)c3ccccc23)no1	–	> 10	–

Compound	Activity [1] [%]	EC50 [3] [µM]	other results
Cc1cc(NC(=O)CS(=O)(=O)c2cn(Cc3cccc(Br)c3)c3ccccc23)no1	91	–	–
Cc1cc(NC(=O)CS(=O)(=O)c2cn(Cc3ccc(F)c(Cl)c3)c3ccccc23)no1	–	> 10	–
Cc1cc(NC(=O)CS(=O)(=O)c2cn(Cc3ccc(OC(F)(F)F)cc3)c3ccccc23)no1	–	> 10	–
Cc1cc(NC(=O)CS(=O)(=O)c2cn(Cc3cccc(C#N)c3)c3ccccc23)no1	–	> 10	–
Cc1cc(NC(=O)CS(=O)(=O)c2cn(Cc3cccc(-c4cn[nH]c4)c3)c3ccccc23)no1	90	–	–
Cc1cc(NC(=O)CS(=O)(=O)c2cn(Cc3ccc(C(F)(F)F)cc3)c3ccccc23)no1	–	> 10	–
COc1ccc(Cn2cc(S(=O)(=O)CC(=O)Nc3cc(C)on3)c3ccccc32)cc1	–	> 10	–
Cc1cc(NC(=O)CS(=O)(=O)c2cn(Cc3ccccc3Cl)c3ccccc23)no1	–	9.71	EC50 [12]: > 30 µM; EC50 [13]: > 30 µM; EC50 [14]: > 30 µM; EC50 [15]: > 30 µM
Cc1cc(NC(=O)CS(=O)(=O)c2cn(Cc3cccc(C(F)(F)F)c3)c3ccccc23)no1	–	> 10	–
Cc1cc(NC(=O)CS(=O)(=O)c2cn(Cc3cccc(-c4ccccc4)c3)c3ccccc23)no1	–	> 10	–
Cc1cc(NC(=O)CS(=O)(=O)c2cn(Cc3ccccc3F)c3ccccc23)no1	–	> 10	–
COc1cccc(Cn2cc(S(=O)(=O)CC(=O)Nc3cc(C)on3)c3ccccc32)c1	79	–	–
Cc1cc(NC(=O)CS(=O)(=O)c2cn(Cc3cccc(-c4cn[nH]c4)c3F)c3ccccc23)no1	103	4.4	–
Cc1cc(NC(=O)CS(=O)(=O)c2cn(Cc3cccc(Br)c3F)c3ccccc23)no1	–	> 10	–
Cc1cc(NC(=O)CS(=O)(=O)c2cn(Cc3ccc(F)cc3F)c3ccccc23)no1	–	> 10	–
Cc1cc(NC(=O)CS(=O)(=O)c2cn(Cc3cc(Br)cc(Br)c3)c3ccccc23)no1	–	> 10	–
Cc1cc(NC(=O)CS(=O)(=O)c2cn(Cc3ccc(F)cc3Br)c3ccccc23)no1	–	> 10	–

— ChEMBL document CHEMBL1772947, “Discovery and optimization of a novel, selective and brain penetrant M1 positive allosteric modulator (PAM): the development of ML169, an MLPCN probe” (Bioorg Med Chem Lett, 2011)
